# Source: ChEMBL document CHEMBL1121837, “Synthesis and antischistosomal activity of certain pyrazolo[1,5-a]pyrimidines” (1981)
# Test system: Schistosoma mansoni
# Assay: In vitro antischistosomal activity, minimum active concentration to cause severe damage or death of worms at 96 hr against Schistosoma mansoni
# Format: functional
# How it was run: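 Adult S. mansoni pairs (Puerto Rican strain, 46-day infection, recovered from mice) incubated at 37 °C, 2.0 mL medium per pair, in serumless medium with 50 µg/mL gentamycin sulfate. Compound dissolved in DMSO, final DMSO ≤1%. Worms examined by inverted microscope at intervals up to 96 h, when the final reading was taken.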
row,SMILES,MAC [µg/mL]
1,Cc1cccc(-c2cnn3c(O)cc(-c4ccccc4)nc23)c1,1
2,Oc1cc(-c2ccccc2)nc2c(-c3ccc(Cl)cc3)cnn12,100
3,Cc1cc(O)n2nc(-c3ccccc3)cc2n1,100
4,CCOC(=O)c1cnn2c(O)cc(-c3ccccc3)nc12,>100
5,CCCn1ccc(=O)n2nc(-c3ccccc3)cc12,100
6,Cn1c(-c2ccccc2)cc(=O)n2nc(-c3ccccc3)cc12,100
7,Cc1cccc(-c2cnn3c(S)cc(C)nc23)c1,100
8,Sc1ccnc2cc(-c3ccccc3)nn12,1
9,Oc1cc(-c2ccccc2)nc2ccnn12,>100
10,Sc1cc(-c2ccccc2)nc2ccnn12,1
11,Cc1cccc(-c2cnn3c(S)ccnc23)c1,0.32
12,Cc1cc(S)n2nc(-c3ccccc3)cc2n1,1
13,CCn1ccc(=S)n2nccc12,100
14,Sc1ccnc2ccnn12,1
15,Cc1cc(S)n2ncc(-c3ccc(Cl)cc3)c2n1,100
16,Cn1ccc(=S)n2nc(-c3ccccc3)cc12,10
17,Cn1ccc(=S)n2nccc12,>100
18,Cc1cc(=S)n2nccc2n1C,>100
19,COc1cc(-c2cc3nc(C)cc(O)n3n2)cc(OC)c1OC,>100
20,Cc1cc(O)n2ncc(-c3ccccc3)c2n1,100

row,SMILES,MAC [µg/mL]
1,Cc1cc(=O)n2nccc2n1C,100
2,O=c1cc(-c2ccccc2)[nH]c2cc(-c3cccc(Cl)c3)nn12,>100
3,COc1cc(-c2cc3nc(C)cc(S)n3n2)cc(OC)c1OC,1
4,Oc1cc(-c2ccccc2)nc2c(-c3ccccc3)cnn12,10
5,Sc1ccnc2c(-c3ccccc3)cnn12,1
6,CCn1ccc(=O)n2nccc12,>100
7,Cc1cc(S)n2nccc2n1,3.2
8,Cc1cc(S)n2ncc(-c3ccccc3)c2n1,1
9,Cn1ccc(=O)n2nc(-c3ccccc3)cc12,>100
10,Cn1ccc(=O)n2nccc12,>100
11,Cc1cc(O)n2nc(-c3cccc(Cl)c3)cc2n1,>100
12,Oc1ccnc2c(-c3ccccc3)cnn12,100
13,Cc1cccc(-c2cnn3c(O)ccnc23)c1,100
14,CCOC(=O)c1cnn2c(S)cc(C)nc12,10
15,Sc1cc(-c2ccccc2)nc2cc(-c3ccccc3)nn12,1
16,COc1cc(-c2cc3nc(-c4ccccc4)cc(O)n3n2)cc(OC)c1OC,>100
17,Cc1cccc(-c2cnn3c(O)cc(C)nc23)c1,100
18,CCCn1ccc(=S)n2nc(-c3ccccc3)cc12,10
19,Oc1cc(-c2ccccc2)nc2cc(-c3ccccc3)nn12,>100
20,Oc1ccnc2cc(-c3ccccc3)nn12,>100
